Source: PubChem
Most compounds without a hit are left out; they make up all but 2.3% or so of the library.
TRPC4 potent: allosterically enhances the mouse TRPC4 cation channel | Q9QUQ5 | HEK293 TRPC4beta/mu-opioid, DAMGO EC20, Fluo-4 Ca2+ flux; hits give high values | B-score at 10 µM | hit rate 0.42% among 310,000;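 active = B-score of calcium response area above 5 SD of library B-scores, with initial fluorescence ratio within 5 SD of library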;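 also: B-score of integrated fluorescence ratio over time as area under calcium response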
TRPC4 act: opens the mouse TRPC4 cation channel. Q9QUQ5. HEK293 TRPC4beta/mu-opioid, Fluo4 calcium fluorescence; hits give high values. B-score at 10 µM. hit rate 0.49% among 310,000. AID 2237;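 active = B-score above 5 SD of library B-scores, and initial fluorescence ratio not above library mean plus 5 SD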;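 also: positive B-score marks a calcium rise read as TRPC4 activation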
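Material: TRPC4beta and mu-opioid receptor HEK293 stable cells | Incubation: 45 min room-temperature Fluo4 loading, 110 s read | Detection: Kinetic Fluo4 calcium fluorescence | Measure: Integrated baseline-normalised fluorescence ratio, converted to per-well B score | Benchmarks: Low control buffer alone, high control maximal DAMGO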
TRPC6 inhibitor: inhibitors of mouse TRPC6 channel; Q61143; HEK293-TRPC6, membrane potential dye, ACh-evoked depolarization; hits give low values; B-score at 10 µM; hit rate 1.1% among 310,000;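 active = B-score under library mean minus 3 SD, initial fluorescence not abnormally high, positive integrated signal ratio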;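 also: B-score derived from integrated fluorescence ratio over the kinetic read; more negative B-score means stronger inhibition of depolarization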
Target sequence (Q61143 whole entry, looked up): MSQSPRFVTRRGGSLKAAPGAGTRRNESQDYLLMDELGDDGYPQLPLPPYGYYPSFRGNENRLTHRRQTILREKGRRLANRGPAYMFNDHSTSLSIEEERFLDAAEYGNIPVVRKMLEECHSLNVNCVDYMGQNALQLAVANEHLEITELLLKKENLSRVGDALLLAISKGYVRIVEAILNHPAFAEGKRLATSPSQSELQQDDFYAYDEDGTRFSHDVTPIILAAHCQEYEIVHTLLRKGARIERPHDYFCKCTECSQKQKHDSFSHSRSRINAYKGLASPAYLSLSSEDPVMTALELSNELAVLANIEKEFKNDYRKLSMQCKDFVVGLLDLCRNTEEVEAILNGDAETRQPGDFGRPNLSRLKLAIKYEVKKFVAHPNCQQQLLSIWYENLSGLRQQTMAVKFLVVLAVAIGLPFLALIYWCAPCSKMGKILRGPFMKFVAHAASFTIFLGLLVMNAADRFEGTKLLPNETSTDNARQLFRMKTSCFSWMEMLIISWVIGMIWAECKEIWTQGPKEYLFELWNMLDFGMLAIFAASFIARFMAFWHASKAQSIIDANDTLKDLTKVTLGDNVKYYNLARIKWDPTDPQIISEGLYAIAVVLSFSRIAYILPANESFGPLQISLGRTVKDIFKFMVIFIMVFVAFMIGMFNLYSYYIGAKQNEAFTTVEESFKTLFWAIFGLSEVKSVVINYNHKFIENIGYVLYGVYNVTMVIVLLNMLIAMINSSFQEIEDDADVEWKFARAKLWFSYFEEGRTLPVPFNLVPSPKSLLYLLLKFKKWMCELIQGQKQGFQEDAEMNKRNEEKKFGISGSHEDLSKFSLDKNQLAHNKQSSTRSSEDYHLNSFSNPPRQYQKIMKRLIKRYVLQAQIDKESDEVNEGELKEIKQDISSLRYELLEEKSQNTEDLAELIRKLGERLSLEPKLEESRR
TRPC4 inh: TRPC4 (mouse) channel inhibition; Q9QUQ5; HEK293 TRPC4beta/mu-opioid, DAMGO-evoked Fluo4 calcium flux; hits give low values; B-score at 10 µM; hit rate 0.39% among 300,000; AID 2247;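 active = B-score over 3 SD under the library average, no early fluorescence shift, positive overall ratio signal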
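Assay system: HEK293 cells with stable TRPC4beta plus mu-opioid receptor expression. Dosing: single dose. Measured by: Fluo4 Ca2+ flux fluorescence. Also added: DAMGO in two steps, submaximal then maximal. Read-out: B score from integrated Fluo4 fluorescence ratio.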
TRPC6 activator: mouse TRPC6 channel activation; Q61143; HEK293-TRPC6 membrane potential dye fluorescence; hits give high values; B-score at 10 µM; hit rate 0.13% among 310,000; AID 2550;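 active = B-score of the integrated fluorescence ratio above library mean plus 3 SD, and starting fluorescence ratio within library mean plus 5 SD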;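 also: higher score means more depolarization so channel activation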
TRPC4 spec 2: second selectivity test of TRPC6 inhibitors: effect on mouse TRPC4 | inhibition, % at 10 µM | HEK293 TRPC4/MOR, membrane potential dye fluorescence; channel activated by saturating DAMGO dose | AID 2776 | hit rate 42% among 920 | shares compounds with TRPC6 inhibitor;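 active = compounds whose fluorescence signal differed from control wells by over 3 SD, either direction, in both duplicate plates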
TRPC4 spec: tests whether TRPC6 inhibitors also affect mouse TRPC4 | shares compounds with TRPC6 inhibitor | HEK293 TRPC4/mu-opioid, membrane potential fluorescence | activity change, negative = inhibition, % at 10 µM | hit rate 61% among 920 | AID 2777;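 active = rise or fall in signal beyond 3 SD of buffer-only wells in both replicate plates, either sign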;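 also: integrated kinetic ratio of fluorescence range over baseline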
HEK293 MPD ctr 2-1: second check of TRPC6 inhibitor effects in parental HEK293 cells; shares compounds with TRPC6 inhibitor; parental HEK293 membrane potential dye fluorescence; maximal acetylcholine challenge after compound addition; signal change vs control, % at 10 µM; hit rate 31% among 920; AID 2779;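 active = membrane potential signal moving either way by over 3 SD of the maximum-effect control, in both duplicate plates, meaning non-specific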
HEK293 MPD ctr-1: checks TRPC6 inhibitor effects in parental HEK293 cells. shares compounds with TRPC6 inhibitor. parental HEK293 membrane potential dye fluorescence. membrane potential signal change, % at 10 µM. hit rate 60% among 920. AID 2780;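 active = membrane potential signal shifting up or down by more than 3 SD of buffer-only wells, on both duplicate plates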
HEK293 MPD ctr-2: counter-screen for TRPC6 modulators: effect in parental HEK293 cells; membrane potential dye fluorescence; shares compounds with TRPC6 inhibitor; hit rate 51% among 2,400; AID 488924; membrane potential signal change, % at 10 µM;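 active = membrane potential signal moves up or down beyond 5 SD from buffer-only wells, on both duplicate plates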
HEK293 MPD ctr 2-2: second counter-screen for TRPC6 modulators: effect in parental HEK293 cells; membrane potential dye fluorescence; after compound, maximal acetylcholine stimulation; inhibition, % at 10 µM; shares compounds with TRPC6 inhibitor; AID 488926; hit rate 14% among 2,400;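 active = membrane potential signal drops by more than 5 SD from the mean control signal, in both duplicate plates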;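 also: plate controls were acetylcholine ECmax control wells for no effect and buffer only wells for full effect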
TRPC4 ctr mod: mouse TRPC4 off-target activity of TRPC6 modulators | shares compounds with TRPC6 inhibitor | HEK293 TRPC4/mu-opioid, membrane potential fluorescence | percent change from control (negative = decrease, positive = increase), % at 10 µM | hit rate 69% among 2,400 | AID 488927;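 active = membrane potential signal moved up or down beyond 5 SD of buffer control wells, in both duplicate plates, actives on both sides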;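 also: plate controls were assay buffer wells for no effect and DAMGO maximal-effect wells for full effect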
TRPC4 ctr inh 2: second selectivity test of TRPC6 modulators against mouse TRPC4. shares compounds with TRPC6 inhibitor. HEK293 TRPC4/mu-opioid, membrane potential dye fluorescence; stimulated with maximal-effect DAMGO. inhibition, % at 10 µM. hit rate 55% among 2,400;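 active = drop in membrane potential signal beyond 5 SD of the control wells in both duplicate plates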;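 also: TRPC4 counter screen for TRPC6 hits run under conditions tuned for TRPC6 not TRPC4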
TRPC6 block conf: mouse TRPC6 inhibitor confirmation | shares compounds with TRPC6 inhibitor | HEK293-TRPC6, membrane potential dye, ACh-evoked depolarization | inhibition, % at 10 µM | hit rate 43% among 3,300 | AID 488960;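 active = fluorescence ratio falls more than 5 SD below the full-stimulation control mean, in both duplicate runs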;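 also: integrated fluorescence ratio of peak minus minimum over baseline after agonist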
TRPC6 act conf: confirmation of mouse TRPC6 activators; shares compounds with TRPC6 inhibitor; HEK293-TRPC6 membrane potential dye fluorescence, FDSS; activation, % at 10 µM; hit rate 11% among 2,800; AID 488961;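 active = ratio signal rise beyond 5 SD above unstimulated control wells' mean, seen in both duplicate runs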;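 also: plate controls were buffer EC0 wells for no effect and acetylcholine ECmax response for full effect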
* = called active by the depositor; i = inactive; x = no result shown; + = active, no number.

SMILES | TRPC4 potent | TRPC4 act | TRPC6 inhibitor | TRPC4 inh | TRPC6 activator | HEK293 MPD ctr-2 | HEK293 MPD ctr 2-2 | TRPC4 ctr mod | TRPC4 ctr inh 2 | TRPC6 block conf | TRPC6 act conf | others
O=C(Nc1ccc2nccnc2c1)c1cnccn1 | i | i | -5.82* | i | i | -272.0%* | i | -48.0%* | 41.5%* | 49.0%* | i
COc1ccc(OC)c(-c2nc(C(=O)NCCCN3CCOCC3)cc3c2[nH]c2ccccc23)c1 | i | i | -6.03* | i | i | i | i | i | 48.5%* | i | i
Cc1cc(N2CCC(C)CC2)nc(-c2ccccc2O)n1 | i | i | i | i | i | x | x | x | x | x | x
CC[n+]1c(/C=C/Nc2ccccc2)sc2ccccc21 | i | i | -8.52* | i | i | x | x | x | x | i | i | TRPC4 spec 2=76.5%*;TRPC4 spec=-19.7%*;HEK293 MPD ctr 2-1=i;HEK293 MPD ctr-1=-361.0%*
Cc1cccc(OCC(=O)NCCCNC(=O)c2ccncc2)c1 | i | i | i | i | i | x | x | x | x | x | x
CN(C)CCNc1nc(-c2ccccc2)nnc1C(F)(F)F | i | i | i | i | i | x | x | x | x | x | x
CC[n+]1c(/C=C/c2ccc(N(C)C)cc2)ccc2ccccc21 | i | i | i | i | i | x | x | x | x | x | x
N#CCCN(C(=O)Nc1ccc(Cl)cc1)c1ccccc1 | i | i | i | i | i | x | x | x | x | x | x
CC[n+]1ccc2cc(OC)c(OC)cc2c1Cc1ccc(OC)c(OC)c1 | i | i | -6.44* | i | i | -232.5%* | i | -40.0%* | i | i | i
COc1ccccc1NC(=O)C1CC(O)CN1C(=O)Oc1ccccc1 (stereo not given) | i | i | i | i | i | x | x | x | x | x | x
CCNC(=O)OCC(CC)NC(=O)OCC(C)C (stereo not given) | i | i | i | i | i | x | x | x | x | x | x
CC(C)(C)C(=O)Nc1cc(NC(=O)C(C)(C)C)cc(C(=O)Nc2c[nH]c(=O)[nH]c2=O)c1 | i | i | i | i | i | x | x | x | x | x | x
Cc1nc2cc(NC(=O)N3CC4(C)CC3CC(C)(C)C4)ccc2n1C (stereo not given) | i | i | -6.14* | i | i | i | i | i | i | i | i
COc1cc2[nH]c(=O)n3nc(-c4ccccc4)nc3c2cc1OC | i | i | i | i | i | x | x | x | x | x | x
CN(C)CCCNC(=O)N1c2ccccc2C=Cc2ccccc21 | i | i | -5.34* | i | i | i | i | i | i | 65.5%* | i
Cc1nc2ncnn2c(N2CCN(c3cccc(C(F)(F)F)c3)CC2)c1C | i | i | i | i | 12.6* | 338.5%* | i | 65.0%* | i | i | 129.5%*
CCN(CC(=O)N1CCCC1)S(=O)(=O)c1ccc2ccccc2c1 | i | i | i | i | i | x | x | x | x | x | x
CCN(CC)C(=O)N1c2ccccc2C=Cc2ccccc21 | i | i | i | i | i | x | x | x | x | x | x
O=C(c1ccco1)N1CCN(S(=O)(=O)c2ccc(Oc3ccccc3)cc2)CC1 | i | i | -12.7* | i | i | x | x | x | x | i | i | TRPC4 spec 2=i;TRPC4 spec=2.1%*;HEK293 MPD ctr 2-1=232.5%*;HEK293 MPD ctr-1=1.1%*
CC1=C(C(=O)OCc2ccccc2)C(c2ccccc2[N+](=O)[O-])NC(=O)N1C (stereo not given) | i | i | i | i | i | x | x | x | x | x | x
O=C(NCc1ccccn1)Nc1ccccc1F | i | i | i | i | i | x | x | x | x | x | x
COc1ccc(C(=O)N/N=C/c2sc3ccccc3c2O)cc1 | i | i | i | i | 12.1* | + | + | 112.5%* | 39.5%* | x | 197.5%*
Cc1cc(Nc2cccc(F)c2)n2c(n1)nc1ccccc12 | i | i | i | i | i | x | x | x | x | x | x
O=C(O)CCCCCNC(=O)OCC1c2ccccc2-c2ccccc21 | i | i | i | i | i | x | x | x | x | x | x
CCOc1ccc(N(C)c2ccc(/C=C3/SC(=S)NC3=O)cc2)cc1 | i | i | i | i | 18* | i | i | 81.5%* | i | i | i
Nc1ccc(N=Nc2ccccc2O)c(N)c1 | i | i | -6.54* | i | i | -174.0%* | i | 27.5%* | 98.5%* | i | i
COC(=O)C1=C(SC)N(c2ccccc2)C(c2ccccc2)CC1=O (stereo not given) | i | i | i | i | i | x | x | x | x | x | x
C/C(=N/Nc1ccnc2cc(Cl)ccc12)c1ccc(O)cc1 | i | i | i | i | i | x | x | x | x | x | x
CCCn1c2ccccc2c2nnc(SCCN3CCOCC3)nc21 | i | i | i | i | i | x | x | x | x | x | x
Cc1ccc(C)c(N2CCN(c3ccncc3N)CC2)c1 | i | i | -6.47* | i | i | i | i | i | 52.5%* | i | i
